High-throughput results deposited in PubChem BioAssay by Broad Institute.
This is a sample that favours compounds with a hit; in the whole collection about 2.1% have one here.
PGC1a acetyl inh – PGC1a acetylation modulation, inhibitor mode; U2OS PGC1a acetylation, AlphaScreen anti-acetyl-lysine; with virally co-expressed GCN5 acetyltransferase; inhibition, % at 15.6 µM; 0.17% of 350,000 active;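 active means every replicate shows inhibition of at least 40%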;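 further: 0% = neutral control wells and 100% = positive control wells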
AF4-AF9 inh – blocks AF4 peptide binding to human AF9; inhibition, % at 10 µM; AlphaScreen, biotin-AF4 peptide binding to FLAG-AF9; 0.47% of 350,000 active; P42568;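 active means every replicate reaching a set inhibition limit, whatever the replicate mean, cut at about 25% in these data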;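 further: 0% = plate neutral control median and 100% = total signal loss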
Target sequence (P42568 whole entry, looked up): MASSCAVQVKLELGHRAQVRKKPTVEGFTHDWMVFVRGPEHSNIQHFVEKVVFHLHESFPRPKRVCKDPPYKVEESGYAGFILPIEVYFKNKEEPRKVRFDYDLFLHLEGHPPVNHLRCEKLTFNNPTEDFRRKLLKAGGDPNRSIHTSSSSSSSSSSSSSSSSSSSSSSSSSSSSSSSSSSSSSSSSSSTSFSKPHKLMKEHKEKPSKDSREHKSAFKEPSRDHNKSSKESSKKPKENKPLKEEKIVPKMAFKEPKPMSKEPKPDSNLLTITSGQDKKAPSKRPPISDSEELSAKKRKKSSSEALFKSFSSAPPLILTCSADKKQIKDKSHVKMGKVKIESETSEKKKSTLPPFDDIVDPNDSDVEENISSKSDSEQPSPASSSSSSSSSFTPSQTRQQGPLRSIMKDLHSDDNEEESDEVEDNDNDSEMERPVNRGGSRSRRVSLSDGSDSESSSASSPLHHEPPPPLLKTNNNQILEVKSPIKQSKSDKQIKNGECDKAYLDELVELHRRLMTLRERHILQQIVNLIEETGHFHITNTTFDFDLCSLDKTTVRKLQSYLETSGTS
PAX8 inh HTS – PAX8 transcriptional activity inhibition; inhibition, % at 12.6 µM; RMG-I TPO-luciferase reporter, SteadyGlo, 24 h; AID 652154; 1.2% of 360,000 active;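 active means mean replicate inhibition at least 60% with every replicate also reaching 60%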;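 further: luciferase light reporting Pax8 driven TPO promoter activity; plate controls were median of neutral control wells for no effect and mitoxantrone controls for full effect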
XiGFP reactiv – activators of X-chromosome reactivation in mouse fibroblasts; XiGFP mouse fibroblasts, % GFP-positive cells imaging, 3 d; cells co-treated with 5-aza-dC sensitizer; scaled so ellipticine positive control = 100%; activation, % at 7.58 µM; 0.055% of 360,000 active; AID 743238;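 active means mean normalized replicate activation at least 10% and every replicate at or above 10%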;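 further: 0% = median of on-plate neutral control wells and 100% = ellipticine 6 µM median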
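System: SV40-immortalized XiGFP fibroblast cells, line 68-5-11 / Incubation: 3-day compound exposure, then 15 min fixation at room temperature / Compound: single concentration per compound, delivered by pin transfer / Buffer or medium: DMEM plus 5-aza-dC sensitizer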
EWS-Fli block – inhibitors of EWS/Fli oncoprotein transcriptional activity; A673 NR0B1-luciferase reporter, viability-normalised; inhibition, % at 12.6 µM; 0.67% of 350,000 active; AID 651661;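 active means mean inhibition of at least 50% after viability correction, with every replicate also passing that limit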;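 further: firefly luciferase signal divided by Alamar Blue viability fluorescence both relative to DMSO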
GSIS activator – GLuc luminescence reporter in INS-1E cells, primary screen for activators of glucose-dependent secretion of insulin; INS-1E GLuc reporter insulin secretion, 2-3 h; AID 743287; activation, % at 16.6 µM; 0.61% of 370,000 active;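 active means lowest replicate activation of at least 40%, so every replicate reaches that level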;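 further: 0% = median of neutral control wells and 100% = median of IBMX positive control wells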
Numbers without * were called inactive; x = not tested or not shown.

SMILES | PGC1a acetyl inh | AF4-AF9 inh | PAX8 inh HTS | XiGFP reactiv | EWS-Fli block | GSIS activator
CCOC(=O)c1ccc(N=c2scc(C)n2CC)cc1 | 0.8 | 26.1* | -107.8 | 0.2 | -36.5 | -8.7
CC(=O)Nc1cc2ccccc2oc1=O | 9.5 | 0.6 | -19.0 | 0.0 | -9.4 | 3.6
O=C(O)CCSc1ncnc2sc(-c3ccccc3)cc12 | 4.4 | 9.5 | 0.0 | -0.2 | 69.4* | 2.9
CN(C)S(=O)(=O)c1ccc2c(c1)/C(=C/c1cc3c([nH]1)CCCC3)C(=O)N2 | -3.9 | -2.6 | -40.8 | 112.5* | -0.6 | 13.6
Oc1ccc(/C=N/Nc2cc(N3CCCC3)nc(N3CCCC3)n2)cc1 | -3.6 | x | x | x | x | x
C[C@@H]1CN([C@@H](C)CO)C(=O)Cc2cc(NC(=O)Nc3ccccc3)ccc2O[C@H]1CN(C)Cc1ccc(C(F)(F)F)cc1 | -2.0 | -0.5 | x | -0.2 | 18.3 | 3.6
COc1cc2c(c(OC)c1OC)-c1ccc(NCc3ccccc3)c(=O)cc1C(NC(C)=O)CC2 (centres undefined) | x | -0.4 | 84.3* | 0.4 | 36.2 | -12.2
CC(C)CC#Cc1ccc2c(c1)O[C@@H](CN(C)S(=O)(=O)c1ccc(F)cc1)[C@H](C)CN([C@H](C)CO)S2(=O)=O | -1.1 | 2.1 | 67.5* | 0.2 | 24.2 | -4.9
CO[C@@H]1CN(C)C(=O)c2cc(NC(C)=O)ccc2OC[C@H](C)N(CCc2ccccc2)C[C@@H]1C | -5.4 | 6.2 | x | -0.2 | 2.3 | -0.2
CCC(=O)Nc1sc2c(c1C(N)=O)CCN(C(C)=O)C2 | -4.2 | 4.8 | -0.4 | 0.1 | 4.2 | x
COc1ccccc1C#Cc1ccc2c(c1)[C@@H]1[C@@H](CCN1C(=O)Cc1ccccc1)[C@H](CO)N2 | x | 3.8 | x | 0.0 | x | -1.2
C[C@H](CO)N1C[C@H](C)[C@H](CN(C)S(=O)(=O)c2ccc(F)cc2)Oc2cc(C#Cc3ccncc3)ccc2S1(=O)=O | 4.2 | -2.8 | x | 0.7 | 11.9 | 14.7
CCCNC(=O)Nc1ccc2c(c1)C(=O)N(C)C[C@H](OC)[C@@H](C)CN(C(=O)C1CCCCC1)[C@H](C)CO2 | -1.6 | -2.1 | 3.1 | -0.1 | 1.4 | 2.6
Cn1c(/C(C#N)=C/c2ccncc2)nc2ccccc21 | -13.5 | -1.6 | -2.4 | 0.1 | 10.9 | 8.2
C[C@@H]1CCCCO[C@H](CN(C)C(=O)Nc2cccc3ccccc23)[C@H](C)CN([C@@H](C)CO)C(=O)c2cc(NC(=O)Nc3ccc4c(c3)OCO4)ccc2O1 | -8.4 | -1.6 | 9.1 | -0.1 | -18.3 | 8.3
COc1ccc(NC(=O)Nc2ccc3c(c2)C(=O)N([C@H](C)CO)C[C@H](C)[C@@H](CN(C)S(=O)(=O)c2ccc(OC)cc2)OCCCC[C@@H](C)O3)cc1 | -11.7 | x | 22.9 | 0.2 | -13.5 | -4.9
CCOCCCn1c(SCC(=O)NC2CCCCC2)nc2ccccc2c1=O | 7.4 | 2.1 | 28.5 | 0.0 | 1.8 | 43.0*
C[C@H]1CN(C)C(=O)c2cc(N(C)C)ccc2O[C@H]1CN(C)C | x | x | x | 0.3 | x | -7.8
C[C@@H]1CCCCO[C@H](CN(C)Cc2ccc(C(F)(F)F)cc2)[C@@H](C)CN([C@H](C)CO)C(=O)c2cc(N(C)C)ccc2O1 | -5.3 | 10.8 | -0.2 | -0.8 | -7.5 | 0.8
CCNC(=O)C[C@H]1CC[C@H]2[C@@H](COc3ccc(NC(=O)Cc4ccccc4)cc3C(=O)N2C)O1 | -2.4 | -1.1 | 4.2 | 0.3 | 4.3 | -1.1
CCCn1nc(C(=O)Nc2nc(-c3ccccn3)cs2)c2ccccc2c1=O | 12.8 | 1.2 | 73.8* | -0.1 | 11.1 | x
C[C@@H]1CCCCO[C@H](CN(C)Cc2ccc(Cl)c(Cl)c2)[C@@H](C)CN([C@@H](C)CO)C(=O)c2cc(NC(=O)c3ccccc3)ccc2O1 | -6.2 | -1.5 | 82.2* | 0.3 | 15.9 | -21.5
